# Screening results as filed in PubChem.
# An excerpt weighted towards active compounds, which were near 1.7% of everything screened.
# CHRM5 PAM = human M5 muscarinic receptor positive allosteric modulators, primary screen, CHO-K1 cells, Fluo-8 calcium fluorescence; Muscarinic acetylcholine receptor M5 (Homo sapiens), P08912; CHO-K1 hM5, ACh EC20 PAM; 0% = ACh EC20, 100% = ACh EC100; activation, % at 3 µM; 360,000 tested, 0.3% active;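 active = activation above the run cutoff, the mean activation of all test compounds plus 3 SD, cut at about 18% in these data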
# Target sequence (P08912 whole entry, looked up): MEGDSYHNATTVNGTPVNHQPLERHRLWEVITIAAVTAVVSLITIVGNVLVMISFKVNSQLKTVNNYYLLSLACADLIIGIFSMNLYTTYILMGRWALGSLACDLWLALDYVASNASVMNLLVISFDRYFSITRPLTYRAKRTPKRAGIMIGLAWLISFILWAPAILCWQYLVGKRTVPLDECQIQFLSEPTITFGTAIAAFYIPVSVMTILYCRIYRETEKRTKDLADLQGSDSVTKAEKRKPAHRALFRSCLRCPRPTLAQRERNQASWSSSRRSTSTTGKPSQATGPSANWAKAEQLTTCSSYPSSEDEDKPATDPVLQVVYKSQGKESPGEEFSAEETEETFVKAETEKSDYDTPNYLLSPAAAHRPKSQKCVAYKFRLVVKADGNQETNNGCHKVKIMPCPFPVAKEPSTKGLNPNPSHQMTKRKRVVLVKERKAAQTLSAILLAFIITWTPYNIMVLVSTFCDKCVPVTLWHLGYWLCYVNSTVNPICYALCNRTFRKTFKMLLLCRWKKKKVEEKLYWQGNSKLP
#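 Assay system: CHO-K1 hM5 cells / Incubation: Fluo-8 loading 80 min at 37 °C plus 30 min room temperature / Technique: Fluo-8 calcium dye fluorescence, kinetic read / Repeats: single replicate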
# CHRM5 antagonist = human M5 muscarinic receptor antagonists, primary screen, CHO cells, Fluo-8 calcium fluorescence; 360,000 tested, 0.59% active; inhibition, % at 3 µM; CHO-hM5 cells, ACh EC80;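 active = inhibition above a per-plate cutoff, the mean of that plate's test compounds plus 3 SD, cut at about 27% in these data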;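 also: 0% = acetylcholine EC80 with DMSO and 100% = DMSO without agonist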
# CHO-K1 Ca antag = M1 antagonist counterscreen hit in parental CHO-K1 cells | ATP-induced calcium, Fluo-8 fluorescence | 360,000 tested, 0.6% active | AID 602250 | inhibition, % at 3 µM;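 active = inhibition above a per-plate cutoff, the plate's mean sample inhibition plus 3 SD, cut at about 24% in these data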;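 also: 0% = DMSO plus EC80 ATP and 100% = DMSO alone without ATP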
# M5 ag = human M5 muscarinic receptor agonists, primary screen, CHO-K1 cells, Fluo-8 calcium fluorescence; Muscarinic acetylcholine receptor M5 (Homo sapiens), P08912; CHO-K1 hM5 cells; 0% DMSO wells, 100% maximal acetylcholine response; activation, % at 3 µM; 360,000 tested, 0.19% active; AID 624037, 2012;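 active = activation above the run's mean over test compounds plus 3 SD, cut at about 23% in these data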;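 also: signal is peak over basal fluorescence ratio across the kinetic read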
# M1 ag parental = counter-screen for M1 agonists: effect in parental CHO-K1 cells | Fluo-8 calcium fluorescence; scaled to maximal ATP response, vehicle zero | activation, % at 3 µM | 360,000 tested, 0.48% active | AID 602248, 2012; in the data active = activation above about 15%;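 also: untransfected CHO-K1 host cells lacking M1 receptor as counterscreen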
# CHO-K1 Ca PAM = nonselective calcium activators in parental CHO-K1 cells, primary screen, counter-screen for M1 PAM project, cell-based, Fluo-8 calcium fluorescence, full deck, 1536-well. AID 602247, 2012. activation, % at 3 µM. 360,000 tested, 0.02% active. ATP EC20; 0% at ATP EC20, 100% at ATP max;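 active = activation above the run cutoff, the mean activation of all test compounds plus 3 SD, cut at about 40% in these data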;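 also: peak over basal fluorescence ratio in a 140 s read after ATP addition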
# Starred values were filed as active, the others as inactive.
SMILES,CHRM5 PAM,CHRM5 antagonist,CHO-K1 Ca antag,M5 ag,M1 ag parental,CHO-K1 Ca PAM
CC(C)(C)NC(=O)c1ccccc1-c1nc2ccccc2s1,0.4,5.5,0.5,-2.2,33.5*,9.4
CCc1c(C)nc2ncnn2c1NCCc1ccccc1,-11.2,3.6,-6.8,5.2,5.2,7.9
CN(C)C(=O)CCc1ccc2c3c([nH]c2c1)[C@]1(C)[C@@H](C(=O)N2CCOCC2)C[C@H](CC(=O)NCCN2CCOCC2)C(=O)N1CC3,-6.8,11.3,24.4*,1.3,-0.3,-15.0
CC12CC3CC(C)(C1)CC(C(=O)NCc1ccco1)(C3)C2,-4.7,-12.6,-5.8,-0.9,0.0,-5.4
CCc1ccc(NC(=O)CN2CCc3ccccc3C2)cc1,-2.0,-3.6,24.4*,-1.9,-0.2,-6.7
CN1CCCN(C(=O)/C=C/c2ccc(F)cc2)CC1,2.5,-1.2,-6.9,-1.1,0.5,20.4
COc1ccc(NC(=O)Nc2ccc(F)c(Cl)c2)cc1,-16.9,35.0*,17.8,3.6,14.5,2.2
O=C(Nc1nccs1)C1C2CC3OC(=O)C1C3C2 (stereo unspecified),-1.9,-3.8,-9.5,-1.5,0.4,13.0
Cc1ccc(CSC(Nc2ccc(F)cc2)=C(C#N)C#N)cc1,-16.5,31.0*,19.9,5.9,11.4,5.5
O=C(CN1CCCCC1)Nc1ccccc1-c1ccccc1,-25.0,45.4*,-20.4,-7.9,-1.1,-0.5
O=C(COc1ccccc1Cl)Nc1cccc(S(=O)(=O)N2CCCC2)c1,-11.3,18.8,1.6,-0.7,2.2,-7.5
Cc1ccc(/C=N/NC(=O)c2nnn(-c3nonc3N)c2-c2ccccc2)o1,-1.3,0.8,-9.0,9.4,21.9*,19.7
CCN(CC)CCOC(=O)C1(c2ccccc2)CCOCC1,-17.5,-4.6,9.8,-10.7,0.0,-6.6
COc1ccc(NC(=O)C2(c3ccccc3)CCCC2)cc1,-7.8,0.4,-10.1,-7.1,-0.2,16.2
O=C(O)CCCCn1c(SCc2cc(=O)n3cc(Cl)ccc3n2)nc2ccsc2c1=O,-1.8,1.1,-0.9,-1.1,0.6,13.1
CCCCCCCCCCOC(=O)Cn1c(COc2ccccc2)[n+](C)c2ccccc21,-16.5,32.8*,5.0,-1.3,0.9,2.1
O=C(Nc1cccc(-c2nc3ncccc3o2)c1)c1cc2ccccc2o1,-12.9,11.0,25.9*,-2.0,2.5,-4.1
N#C/C(=N\Nc1ccc(S(=O)(=O)N2CCCCCC2)cc1)C(N)=S,-16.9,30.2*,3.9,4.0,8.4,10.3
CCOc1ccc(-c2c(C(=O)N/N=C/c3ccc(C)o3)nnn2-c2nonc2N)cc1,-5.4,21.7,-7.8,1.0,2.8,-0.2
c1ccc(CCNc2ncnc3ccccc23)cc1,-15.6,30.0*,32.3*,6.1,10.4,-3.4
Cc1cc(C)nc(/N=C(\N)Nc2ccc(OCCC(C)C)cc2)n1,-35.2,76.3*,52.1*,64.5*,32.8*,-11.7
CC1C(=O)N2CCCc3cc(S(=O)(=O)N(C)c4ccccc4)cc1c32 (stereo unspecified),6.2,-11.9,-5.8,-4.2,0.2,-2.3
O=C(NNS(=O)(=O)c1ccccc1)C1CCN(S(=O)(=O)c2ccccc2)CC1,4.6,-2.5,-10.9,-7.1,0.4,17.1
CC(C)(C)C(=O)OC/C(N)=N/OC(=O)c1ccc(Cl)cc1,-0.5,-2.3,-8.7,1.5,16.4*,23.1
CCOC(=O)c1c(N2C(=O)Nc3ccccc3N2O)n[nH]c1-c1cccc(Cl)c1,3.7,-3.2,23.8*,-3.9,-0.5,-16.2
SMILES,CHRM5 PAM,CHRM5 antagonist,CHO-K1 Ca antag,M5 ag,M1 ag parental,CHO-K1 Ca PAM
COc1ccc(C(CNC(=O)c2sccc2C)N2CCOCC2)cc1 (stereo unspecified),6.8,2.0,7.9,1.1,1.0,-1.8
COc1ccc(N(CC(=O)NCCc2ccccc2)C(=O)c2csnn2)cc1OC,1.6,2.3,-1.0,0.2,0.5,-9.4
Cc1cc(N)n(-c2ccc(S(N)(=O)=O)cc2[N+](=O)[O-])n1,1.6,8.4,-9.3,-2.9,0.4,9.8
COc1ccc(NC(=O)c2cc(-c3cc(C)ccc3O)n[nH]2)cc1Cl,-4.1,-0.6,18.4,-0.3,0.5,-6.7
COc1ccc(-c2cn3cccnc3n2)cc1F,18.3*,-4.9,18.7,-0.1,-0.6,-10.6
CC(C)COP(=O)(OCC(C)C)C(Nc1ccccc1)c1ccc2c(c1)OCO2 (stereo unspecified),-13.0,9.2,-7.5,-0.5,6.7,27.9
CCN1/C(=C\c2ccc3cc(C)ccc3[n+]2CC)Sc2cc(C)c(C)cc21,-22.6,42.0*,34.8*,8.6,18.2*,-3.9
Cc1ccc(CCNC(=O)CN(C)S(=O)(=O)c2cnc[nH]2)cc1,-2.2,-6.4,-5.0,0.7,0.8,19.8
Cc1ccc(C(=O)Nc2cccc(C(F)(F)F)c2)cc1NC(=O)c1c[nH]c2cc(C(F)(F)F)ccc2c1=O,-2.1,12.1,-14.1,1.1,1.5,21.8
O=C(Nc1cccc(Cl)c1)c1cccc(N2C(=O)C3CC=CCC3C2=O)c1 (stereo unspecified),-13.0,17.3,-1.7,5.1,17.0*,5.8
CCSc1nc(O)c(Cc2ccccc2)c(=O)[nH]1,-2.1,2.0,30.6*,0.4,-0.2,-7.3
Cc1cc(OCc2ccc(C(=O)n3cccn3)o2)ccc1Cl,4.2,-0.5,-18.3,-7.6,1.7,16.5
CCn1ncc(CN2CCCC(CNC(=O)c3ccc(F)cc3)C2)c1C (stereo unspecified),3.5,-0.5,-5.3,-5.7,0.5,13.8
CCC(=O)c1cn(CC(=O)Nc2ccc(C)cc2)c2ccccc12,-1.2,3.8,-18.1,1.4,1.3,19.4
COCc1cc(C)nc(SCC(=O)Nc2cc3c(cc2C#N)OCO3)c1C#N,8.6,6.6,-3.9,0.9,1.0,19.8
